Results published in ChEMBL document CHEMBL5058577, “EUbOPEN Chemogenomics Library 2 (Multiplex)” (2022).

Test system: U2OS
Assay: Multiplex assay against U2OS
Type: toxicity, cell-based
Details: human
In short: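 At seeding, live cells were stained with Hoechst33342, BioTracker Green Microtubule Cytoskeleton Dye, MitoTracker Red and Annexin V Alexa Fluor 680. After compound addition they were imaged on a CQ1 microscope at 37°C and 5% CO2, and CellPathfinder machine-learning gating sorted them into Hoechst high-intensity objects or normal cells, with normal cells further split into healthy, pyknosed or fragmented nuclei and pyknosed cells into mitotic or apoptotic. Tubulin, mitochondrial-mass and membrane-permeability phenotypes are given as per cents of cells with healthy nuclei.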

[1] = 12 h, 1 µM, compound concentration 1 uM, replicate 1
[2] = 12 h, 1 µM, compound concentration 1 uM, replicate 2
[3] = 12 h, 10 µM, compound concentration 10 uM, replicate 1
[4] = 12 h, 10 µM, compound concentration 10 uM, replicate 2
[5] = 24 h, 1 µM, compound concentration 1 uM, replicate 1
[6] = 24 h, 1 µM, compound concentration 1 uM, replicate 2
[7] = 24 h, 10 µM, compound concentration 10 uM, replicate 1
[8] = 24 h, 10 µM, compound concentration 10 uM, replicate 2
[9] = 48 h, 1 µM, compound concentration 1 uM, replicate 1
[10] = 48 h, 1 µM, compound concentration 1 uM, replicate 2
[11] = 48 h, 10 µM, compound concentration 10 uM, replicate 1
[12] = 48 h, 10 µM, compound concentration 10 uM, replicate 2

CN1CCN2c3ncccc3Cc3ccccc3C2C1 (stereo not drawn) [MIRTAZAPINE]
Population Apoptotic (%) [1]: 82% | Population Fragmented Nuclei (%) [1]: 21% | Population Healthy Nuclei (%) [1]: 67% | Population Hoechst High Intensity Objects (%) [1]: 1% | Population Membrane Permeable-Phenotype (%) [1]: 3% | Population Mitochondria Different-Phenotype (%) [1]: 1% | Population Mitotic Cells (%) [1]: 17% | Population Normal (%) [1]: 99% | Population Pyknosed Nuclei (%) [1]: 11% | Population Tubulin-Different-Phenotype (%) [1]: 2% | Total Cell Count [1]: 301 | Population Apoptotic (%) [2]: 100% | Population Healthy Nuclei (%) [2]: 72% | Population Membrane Permeable-Phenotype (%) [2]: 5% | Population Mitochondria Different-Phenotype (%) [2]: 6% | Population Mitotic Cells (%) [2]: 0% | Population Normal (%) [2]: 98% | Population Pyknosed Nuclei (%) [2]: 6% | Population Tubulin-Different-Phenotype (%) [2]: 3% | Total Cell Count [2]: 81 | Population Apoptotic (%) [3]: 73% | Population Fragmented Nuclei (%) [3]: 19% | Population Healthy Nuclei (%) [3]: 71% | Population Hoechst High Intensity Objects (%) [3]: 3% | Population Membrane Permeable-Phenotype (%) [3]: 6% | Population Mitochondria Different-Phenotype (%) [3]: 5% | Population Mitotic Cells (%) [3]: 26% | Population Normal (%) [3]: 96% | Population Pyknosed Nuclei (%) [3]: 8% | Population Tubulin-Different-Phenotype (%) [3]: 6% | Total Cell Count [3]: 266 | Population Apoptotic (%) [4]: 66% | Population Fragmented Nuclei (%) [4]: 13% | Population Healthy Nuclei (%) [4]: 82% | Population Membrane Permeable-Phenotype (%) [4]: 3% | Population Mitochondria Different-Phenotype (%) [4]: 4% | Population Mitotic Cells (%) [4]: 33% | Population Pyknosed Nuclei (%) [4]: 3% | Population Tubulin-Different-Phenotype (%) [4]: 0% | Total Cell Count [4]: 83 | Population Apoptotic (%) [5]: 85% | Population Fragmented Nuclei (%) [5]: 15% | Population Healthy Nuclei (%) [5]: 76% | Population Hoechst High Intensity Objects (%) [5]: 2% | Population Membrane Permeable-Phenotype (%) [5]: 5% | Population Mitochondria Different-Phenotype (%) [5]: 3% | Population Mitotic Cells (%) [5]: 14% | Population Normal (%) [5]: 97% | Population Pyknosed Nuclei (%) [5]: 8% | Population Tubulin-Different-Phenotype (%) [5]: 2% | Total Cell Count [5]: 340 | Population Apoptotic (%) [6]: 100% | Population Fragmented Nuclei (%) [6]: 26% | Population Healthy Nuclei (%) [6]: 63% | Population Hoechst High Intensity Objects (%) [6]: 3% | Population Membrane Permeable-Phenotype (%) [6]: 3% | Population Mitotic Cells (%) [6]: 0% | Population Normal (%) [6]: 96% | Population Pyknosed Nuclei (%) [6]: 10% | Population Tubulin-Different-Phenotype (%) [6]: 4% | Total Cell Count [6]: 99 | Population Apoptotic (%) [7]: 89% | Population Fragmented Nuclei (%) [7]: 18% | Population Healthy Nuclei (%) [7]: 71% | Population Hoechst High Intensity Objects (%) [7]: 2% | Population Membrane Permeable-Phenotype (%) [7]: 4% | Population Mitochondria Different-Phenotype (%) [7]: 2% | Population Mitotic Cells (%) [7]: 10% | Population Normal (%) [7]: 97% | Population Pyknosed Nuclei (%) [7]: 9% | Population Tubulin-Different-Phenotype (%) [7]: 0% | Total Cell Count [7]: 314 | Population Apoptotic (%) [8]: 83% | Population Fragmented Nuclei (%) [8]: 9% | Population Healthy Nuclei (%) [8]: 85% | Population Hoechst High Intensity Objects (%) [8]: 0% | Population Membrane Permeable-Phenotype (%) [8]: 5% | Population Mitotic Cells (%) [8]: 16% | Population Normal (%) [8]: 99% | Population Pyknosed Nuclei (%) [8]: 5% | Population Tubulin-Different-Phenotype (%) [8]: 5% | Total Cell Count [8]: 108 | Population Apoptotic (%) [9]: 83% | Population Fragmented Nuclei (%) [9]: 12% | Population Healthy Nuclei (%) [9]: 76% | Population Hoechst High Intensity Objects (%) [9]: 2% | Population Membrane Permeable-Phenotype (%) [9]: 4% | Population Mitochondria Different-Phenotype (%) [9]: 2% | Population Mitotic Cells (%) [9]: 16% | Population Normal (%) [9]: 97% | Population Pyknosed Nuclei (%) [9]: 10% | Population Tubulin-Different-Phenotype (%) [9]: 3% | Total Cell Count [9]: 479 | Population Apoptotic (%) [10]: 92% | Population Fragmented Nuclei (%) [10]: 20% | Population Healthy Nuclei (%) [10]: 68% | Population Hoechst High Intensity Objects (%) [10]: 4% | Population Membrane Permeable-Phenotype (%) [10]: 8% | Population Mitochondria Different-Phenotype (%) [10]: 4% | Population Mitotic Cells (%) [10]: 7% | Population Normal (%) [10]: 95% | Population Pyknosed Nuclei (%) [10]: 11% | Population Tubulin-Different-Phenotype (%) [10]: 1% | Total Cell Count [10]: 132 | Population Apoptotic (%) [11]: 95% | Population Fragmented Nuclei (%) [11]: 15% | Population Healthy Nuclei (%) [11]: 75% | Population Hoechst High Intensity Objects (%) [11]: 2% | Population Membrane Permeable-Phenotype (%) [11]: 7% | Population Mitochondria Different-Phenotype (%) [11]: 4% | Population Mitotic Cells (%) [11]: 5% | Population Normal (%) [11]: 97% | Population Pyknosed Nuclei (%) [11]: 9% | Population Tubulin-Different-Phenotype (%) [11]: 5% | Total Cell Count [11]: 435 | Population Apoptotic (%) [12]: 100% | Population Fragmented Nuclei (%) [12]: 12% | Population Healthy Nuclei (%) [12]: 78% | Population Membrane Permeable-Phenotype (%) [12]: 3% | Population Mitochondria Different-Phenotype (%) [12]: 3% | Population Mitotic Cells (%) [12]: 0% | Population Tubulin-Different-Phenotype (%) [12]: 3% | Total Cell Count [12]: 170
